Assay results as given in ChEMBL document CHEMBL1121375, “Synthesis and structure-function studies of melanocyte stimulating hormone analogues modified in the 2 and 4(7) positions: comparison of activities on frog skin melanophores and melanoma adenylate cyclase” (1980).
Square brackets hold non-standard residues; d marks the D form. Peptide text beside a SMILES is read from it. Nle = CCCC[C@H](N)C(=O)O

How the values were obtained:
[1] = species: Mus musculus; assay: Relative potency using melanoma adenylate cyclase bioassay system from S-91 melanoma tumors grown in DBA/2J mice; type: functional
How it was run: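 Particulate membrane fraction from S-91 melanoma tumors; 100 μg membrane protein starts the reaction. Medium: 1 mM [α-³²P]ATP, 5 mM MgCl₂, 1 mM cAMP, 0.5 mM IBMX, 1 mM DTT, 20 mM creatine phosphate, 100 U/mL creatine phosphokinase, 10 μM GTP, 30 mM Tris-HCl pH 7.5. 10 min at 30 °C; [³²P]cAMP isolated and counted. Potency from half-maximal response relative to α-MSH.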

[2] = tested on: Melanocortin receptor (Rana berlandieri); assay: Relative potency using frog skin bioassay system

Potency [2] | Compound | Potency [1]
0.82 | CCCC[C@H](NC(=O)[C@H](CO)NC(=O)[C@H](Cc1ccccc1)NC(=O)[C@H](CO)NC(C)=O)C(=O)N[C@@H](CCC(=O)O)C(=O)N[C@@H](Cc1c[nH]cn1)C(=O)N[C@@H](Cc1ccccc1)C(=O)N[C@@H](CCCN=C(N)N)C(=O)N[C@@H](Cc1c[nH]c2ccccc12)C(=O)NCC(=O)N[C@@H](CCCCN)C(=O)N1CCC[C@H]1C(=O)N[C@H](C(N)=O)C(C)C | 0.9
5.2 | CCCC[C@H](NC(=O)[C@H](CCCCN)NC(=O)[C@H](Cc1ccc(O)cc1)NC(=O)[C@@H]1CCCN1C(=O)CNC(=O)[C@H](CCC(=O)O)NC(=O)[C@@H](N)CC(=O)O)C(=O)N[C@@H](CCC(=O)O)C(=O)N[C@@H](Cc1c[nH]cn1)C(=O)N[C@@H](Cc1ccccc1)C(=O)N[C@@H](CCCN=C(N)N)C(=O)N[C@@H](Cc1c[nH]c2ccccc12)C(=O)NCC(=O)N[C@@H](CO)C(=O)N1CCC[C@H]1C(=O)N1CCC[C@H]1C(=O)N[C@@H](CCCCN)C(=O)N[C@@H](CC(=O)O)C(=O)O (H-DEGPYK[Nle]EHFRWGSPPKD-OH) | 4.2
0.55 | H-DEGPYKMEHFRWGSPPKD-OH | 2.2
